The values below come from ChEMBL document CHEMBL1153829, “Exploiting chemical libraries, structure, and genomics in the search for kinase inhibitors” (Science, 1998).

Activity calls are given as the source filed them. The rule behind the calls is not given here.

A short description of test [1]: Induction of microtubule […].
For test [2], the system named is Saccharomyces cerevisiae. Description: Induction of PGM2 gene expression in delta snq2, delta pdr5 and delta erg6 knock out yeast YRP1 at 25 µM after 2 hrs by high-density oligonucleotide array. In kind it is functional, organism-based. To be noted: 25 M. Put shortly: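 Drug-sensitized yeast strain grown to late logarithmic phase, then exposed to 25 μM inhibitor for 2 h. Polyadenylated mRNA was isolated and converted to biotin-labeled cRNA, which was hybridized to a set of four arrays carrying over 260,000 25-nucleotide oligomers. Transcripts changing more than twofold were scored, from triplicate hybridizations in each of two independent experiments.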

In test [3] the test system is Saccharomyces cerevisiae. As to the kind of experiment: Increase in PHO8 mRNA level in delta snq2, delta pdr5 and delta erg6 knock out yeast YRP1 at 25 µM after 2 hrs by high-density oligonucleotide array. It counts as functional, organism-based. To be noted: […]. Put shortly: (§1)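 Drug-sensitized S. cerevisiae cultures grown to late logarithmic phase, then exposed to 25 μM inhibitor for 2 h. Polyadenylated mRNA isolated, converted to biotin-labeled cRNA and hybridized to a set of four high-density arrays carrying more than 260,000 25-nucleotide oligomers. Transcripts scored as changed when they shifted more than twofold in triplicate hybridizations for each of two independent experiments.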

The subject of test [4] is Saccharomyces cerevisiae. Description: Growth inhibition of delta snq2, delta pdr5 and delta erg6 knock out yeast YRP1 after 2 hrs. In kind it is functional.
Test [5] concerns Saccharomyces cerevisiae. As to the kind of experiment: Induction of ALD4 gene expression in delta snq2, delta pdr5 and delta erg6 knock out yeast YRP1 at 25 µM after 2 hrs by high-density oligonucleotide array. It counts as functional, organism-based. Conditions: 25 M. Put shortly: as §1
Test [6] relates to Nucleic Acid. As to the kind of experiment: Induction of condensation of DNA. It counts as nucleic-acid assay.
The test system of test [7] is Saccharomyces cerevisiae. Description: Effect on YNR009w gene expression in delta snq2, delta pdr5 and delta erg6 knock out yeast YRP1 assessed as change in mRNA level at 25 µM after 2 hrs by high-density oligonucleotide array. In kind it is functional, organism-based. Conditions: […]. Put shortly: as §1
Test [8] has as its system Saccharomyces cerevisiae. Description: Decrease in RPL4A mRNA level in delta snq2, delta pdr5 and delta erg6 knock out yeast YRP1 at 25 µM after 2 hrs by high-density oligonucleotide array. In kind it is functional. Put shortly: as §1

As for `CC(C)n1cnc2/c(=N/c3cccc(Cl)c3)nc(NCCO)[nH]c21`, the result in test [1], in test [2], in test [3], in test [5], in test [6] and in test [7] was Active. This compound also came in with a GI50 in test [4] of 30 µM. For the same compound, the “fold change (FC)” value in test [8] is 3.
Regarding `CN1CC[C@H](c2c(O)cc(O)c3c(=O)cc(-c4ccccc4Cl)oc23)[C@H](O)C1` [ALVOCIDIB], the outcome in test [2], in test [3], in test [5] and in test [7] was Active. Moreover, the “fold change (FC)” value in test [8] is given as 3.

As usually defined, the GI50 is the concentration that inhibits growth by half. Read a low GI50 as greater sensitivity of the cells.
